Assay outcomes from PubChem BioAssay.
The entries come from a sample that favours hits as a whole.
Insulin prom act: TRM-6 insulin promoter activation; TRM-6 cells, insulin promoter eGFP reporter, imaging; plate-scaled: unstimulated 0, stimulated control 100; actives 0.81% (n = 130,000); AID 1296; activation, % at 2 µM;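 active = activation at 2 µM above a set limit, confirmed on inspection of the cell images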;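 also: share of cells whose green reporter signal exceeds an intensity cutoff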
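Material: Human fetal islet-derived TRM-6 cells with tamoxifen-inducible insulin promoter–eGFP reporter | Medium: Low-glucose (5.5 mM) medium with tamoxifen | Probe or stimulus: Tamoxifen inducer, 0.75 µM, in seeding medium | Schedule: Tamoxifen pre-incubation 15 h overnight, then compound exposure 48 h at 37 °C | Detection: High-content imaging of fixed cells with Hoechst nuclear stain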
Starred values were filed as active, the others as inactive; [ ] = dose if it differs, or a comment.

SMILES | Insulin prom act
COc1ccc(-c2nnc(SCCC(=O)O)n2-c2ccccc2)cc1 | 486*
Cc1ccc(C(C(=O)NC2CCCC2)N(C(=O)Cc2cccs2)c2ccc(C)c(C)c2)o1 (configuration not stated) | 8
CS(=O)(=O)N(CC(=O)Nc1ccc(CC#N)cc1)c1ccc(C23CC4CC(CC(C4)C2)C3)cc1 | -8
O=C(CCN1C(=O)/C(=C/C=C/c2ccccc2)SC1=S)Nc1cccnc1 | -5
COc1ccccc1C(C)NC(=O)CCOc1cccc(C)c1 (configuration not stated) | -8
COc1ccc(-n2c(C(C)n3nc(C)c([N+](=O)[O-])c3C)n[nH]c2=S)cc1 (configuration not stated) | 515*
Cn1c(N=NC(=O)c2ccccc2)c(O)c2ccccc21 | -4
O=C(c1ccccc1)c1ccc(OCC(O)CN2CCOCC2)cc1 (configuration not stated) | 233
O=C(NCc1cccs1)C(=O)NCC1OCCCN1S(=O)(=O)c1ccccc1 (configuration not stated) | 7
CCOCCCNC(=O)CN1C(=O)/C(=C/c2ccccc2)Sc2ccccc21 | 313*
O=S1(=O)C=C(SCc2ccc(Cl)c(Cl)c2)Nc2ccccc21 | 7
N#CC1=C(N)C2=C(N3CCCCC3)CCCC2C1(C#N)C#N (configuration not stated) | -6
N#CCCn1cc(/C=C2\NC(=S)N(c3ccccc3)C2=O)c(-c2ccc(-c3ccccc3)cc2)n1 | 6
Cc1cccc2nc(-c3ccccc3)nc(N3CCC(O)(c4ccc(Cl)cc4)CC3)c12 | 454*
CS(=O)(=O)N(CC(=O)NCc1ccccn1)c1ccc2c(c1)OCCO2 | 37
Cc1cc(N2C(=O)C=CC2=O)c([N+](=O)[O-])cc1C | 163
CCC(C)(C)NC(=O)C(c1cccn1C)N(C(=O)Cn1nnc2ccccc21)c1ccc(OC)cc1OC (configuration not stated) | 170
O=C(NCC1CCCO1)NC1CCCCC1 (configuration not stated) | -7
COc1ccc(Nc2ccc([N+](=O)[O-])cc2[N+](=O)[O-])cc1 | -6
CCOC(=O)c1ccc(NC(=O)CSc2ccc(-c3ccncc3)nn2)cc1 | 8
COc1ccc(NS(=O)(=O)c2ccc3oc(SC4CCOC4=O)nc3c2)cc1 (configuration not stated) | -4
COC(=O)c1ccccc1N1C(=O)C2C(C1=O)[C@H]1C=C[C@@H]2C1 (some centres not stated) | -75
CCc1c(C)nc(N)n2c(SCC(=O)N3CCCC(C)C3)nnc12 (configuration not stated) | 182*
O=C(c1ccccn1)N(Cc1ccco1)C1(C(=O)NC2CCCC2)CCCCC1 | 81*
Cc1cc(N2CCN(S(=O)(=O)c3ccc(Cl)cc3)CC2)c2ccccc2n1 | 100*
SMILES | Insulin prom act
CC(=O)c1cccc(NC(=O)/C=C/c2ccc([N+](=O)[O-])s2)c1 | 614*
COCCN(C(=O)C1CC1)c1nnc(-c2cccc(C)c2)s1 | 182*
CCc1c(C)c(C#N)c2nc3ccccc3n2c1NCC1CCCO1 (configuration not stated) | 79*
COc1ccc(C2C(C#N)=C(N)Nc3onc(C(C)(C)C)c32)c(OC)c1 (configuration not stated) | -3
O=C(/C=C/c1ccc2c(c1)OCO2)Nc1ccc(Cl)cn1 | -73
O=C(COc1ccc(Cl)c(Cl)c1)NN1C(=O)C2C(C1=O)C1C=CC2C12CC2 (configuration not stated) | 6
Cc1ccc(OCCOCCOc2cccc3cccnc23)c(Br)c1 | 8
O=C(c1ccc(Cl)c(S(=O)(=O)N2CCOCC2)c1)N1CCN(Cc2ccccc2)CC1 | 310
O=C(CCNC(=O)c1ccccc1Cl)NC1=NCCS1 | -8
Cc1cc2nc3c(c(C(F)(F)F)n2n1)CCCC3 | 0
COc1ccc(Cn2c(-c3ccc(OC)cc3)nc3ccccc32)cc1 | 9
CC(C)CCOC(=O)C1C(c2ccccc2)C(C(=O)O)C1c1ccccc1 (configuration not stated) | 0
CCc1nnc(NC(=O)CSc2ccc(-c3ccccc3OC)nn2)s1 | -9
CCn1c(SCC(=O)Nc2ccccc2)nnc1-c1ccc(S(=O)(=O)N2CCOCC2)cc1 | -3
CCOC(=O)C(CC)Sc1nc(-c2ccc(OC)cc2)nc2c1c(=O)n(C)c(=O)n2C (configuration not stated) | 0
O=S(=O)(NCc1ccc2c(c1)OCO2)c1cccc2cccnc12 | 0
CC1CC(C)(C)NC(=S)N1CCCC(=O)N1CCN(c2ccc(F)cc2)CC1 (configuration not stated) | -3
CS(=O)(=O)N(CC(=O)NC1CCCC1)Cc1ccc(Cl)cc1 | -3
CCOc1ccc(N(Cc2ccccc2F)C2=NC3CS(=O)(=O)CC3S2)cc1 (configuration not stated) | -73
CCSc1nnc(-c2ccc(S(=O)(=O)N3CCCC3)cc2)n1C | 0
CCOC(=O)c1[nH]c2c(c1-c1ccc(OC)cc1)C(=O)CC(c1ccc(OC)c(OC)c1)C2 (configuration not stated) | 152
CCN1CCCC1CNCc1ccccc1OCc1ccc(F)cc1 (configuration not stated) | 97*
Cc1ccc(NC(=O)c2cccc(S(=O)(=O)N(C)c3ccccc3)c2)cc1S(=O)(=O)N1CCOCC1 | 3
Nc1ccc2c3c(cccc13)CC2 | 377*
CCCNS(=O)(=O)c1cccc(C(=O)NC2CCCc3ccccc32)c1 (configuration not stated) | 4
SMILES | Insulin prom act
O=C(NCCCn1ccnc1)C(=O)NCC1OCCN1S(=O)(=O)c1ccc(Br)cc1 (configuration not stated) | 0
CC1=NN(c2ccccc2)C(=O)/C1=C/C=C/c1ccc(N(C)C)cc1 | 0
Cc1cccc(-c2nc(CS(=O)CC(=O)NCC3CCCO3)c(C)o2)c1 (configuration not stated) | 0
CCOC(=O)C1CCCN(C(=O)c2cc(-c3ccccc3)on2)C1 (configuration not stated) | 32
O=C(O/N=C/c1cccc([N+](=O)[O-])c1)C1CC1 | 209*
O=C(NCCc1ccc(Cl)cc1)/C(=C/c1cccnc1)NC(=O)c1ccccc1 | 5
CC(O)C1CCC2C3CC[C@H]4CC(O)CCC4(C)C3CC3(OCCO3)C12C (some centres not stated) | -8
CSc1nsc(/C=C/Nc2ccc(O)cc2C)c1C#N | 809*
COc1cccc(NC(=O)COc2ccc(N3CC(C(=O)NCC(C)C)CC3=O)cc2)c1 (configuration not stated) | 202
CCN=C1SC(CC(=O)NCCc2ccc(OC)c(OC)c2)C(=O)N1CC (configuration not stated) | 0
Cc1c(NC(=O)CN2CCCc3ccccc32)c(=O)n(-c2ccccc2)n1C | 0
S=C(NCCc1ccccc1)Nc1cccc2cnccc12 | -73
COc1ccc(C(=O)n2nc(C)cc2Nc2ccccc2)cc1 | 6
Cn1c(=O)c2c(nc3sccn32)n(C)c1=O | -8
CC1=NN(C(=O)c2c(Br)c(C)nn2C)C(O)(C(F)(F)F)C1 (configuration not stated) | 0
CCCCN(C)CCn1c(=S)[nH]c2ccc(N3CCOCC3)cc2c1=O | 3
CC(=O)c1cnc2c(-c3ccc(Cl)cc3)cnn2c1C | 585*
COc1cc2cc(CN(Cc3cccs3)C(=S)Nc3cccc(C)c3)c(=O)[nH]c2cc1OC | 354*
COCCNC(=O)C1CC(=O)N(c2ccc(OC)cc2)C1c1ccc(OC)cc1 (configuration not stated) | -7
COc1ccc(CNC(=O)Cc2nn(C)c(=O)c3ccccc23)cc1 | 3
CCOC(=O)C1=C(c2cccc(F)c2)NC(=S)NC1C (configuration not stated) | 4
Cc1cccc(-n2c(C)cc(C=C3C(=O)c4ccccc4C3=O)c2C)c1 | 7
O=C(CN1C2=NCCCN2c2ccccc21)c1cccc(Br)c1 | -8
